pIC50, pKd: −log10 of the molar value. In brackets after ≈: the same amount, converted by molar mass.
Key:
[1] = biological target: T1, Myeloperoxidase (Homo sapiens, UniProt P05164); experiment: Inhibition of MPO (unknown origin) measured after 15 mins in presence of H2O2 by chemiluminescence assay
T1 sequence (P05164 whole entry): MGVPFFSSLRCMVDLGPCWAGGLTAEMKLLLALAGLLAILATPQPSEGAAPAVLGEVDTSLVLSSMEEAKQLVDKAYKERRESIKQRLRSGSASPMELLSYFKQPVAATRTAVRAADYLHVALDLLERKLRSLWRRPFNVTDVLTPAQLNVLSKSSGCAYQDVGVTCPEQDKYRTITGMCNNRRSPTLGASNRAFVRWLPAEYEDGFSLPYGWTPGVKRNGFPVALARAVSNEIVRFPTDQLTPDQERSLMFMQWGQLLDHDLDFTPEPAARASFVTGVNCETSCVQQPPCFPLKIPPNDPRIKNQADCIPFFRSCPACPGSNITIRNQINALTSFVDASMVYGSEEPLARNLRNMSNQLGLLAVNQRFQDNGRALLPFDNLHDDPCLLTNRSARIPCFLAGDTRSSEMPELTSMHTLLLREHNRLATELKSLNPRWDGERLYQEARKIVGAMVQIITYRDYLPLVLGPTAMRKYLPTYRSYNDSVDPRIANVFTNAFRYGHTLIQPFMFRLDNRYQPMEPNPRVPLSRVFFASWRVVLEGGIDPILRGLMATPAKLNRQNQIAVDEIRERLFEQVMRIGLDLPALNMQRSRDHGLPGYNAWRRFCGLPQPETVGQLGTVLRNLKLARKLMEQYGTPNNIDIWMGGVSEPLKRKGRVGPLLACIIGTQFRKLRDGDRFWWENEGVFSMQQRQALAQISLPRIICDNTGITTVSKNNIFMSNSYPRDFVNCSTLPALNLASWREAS

[2] = biological target: T1, Myeloperoxidase; experiment: Inhibition of MPO in human HL-60 cells measured after 15 mins in presence of H2O2 by chemiluminescence assay; format: cell-based
[3] = biological target: T2, Thyroid peroxidase (Homo sapiens, UniProt P07202); experiment: Inhibition of human recombinant TPO (1 to 839 residues) expressed in baculovirus-infected insect cells measured after 15 mins in presence of H2O2 by chemiluminescence assay
T2 sequence (P07202 whole entry): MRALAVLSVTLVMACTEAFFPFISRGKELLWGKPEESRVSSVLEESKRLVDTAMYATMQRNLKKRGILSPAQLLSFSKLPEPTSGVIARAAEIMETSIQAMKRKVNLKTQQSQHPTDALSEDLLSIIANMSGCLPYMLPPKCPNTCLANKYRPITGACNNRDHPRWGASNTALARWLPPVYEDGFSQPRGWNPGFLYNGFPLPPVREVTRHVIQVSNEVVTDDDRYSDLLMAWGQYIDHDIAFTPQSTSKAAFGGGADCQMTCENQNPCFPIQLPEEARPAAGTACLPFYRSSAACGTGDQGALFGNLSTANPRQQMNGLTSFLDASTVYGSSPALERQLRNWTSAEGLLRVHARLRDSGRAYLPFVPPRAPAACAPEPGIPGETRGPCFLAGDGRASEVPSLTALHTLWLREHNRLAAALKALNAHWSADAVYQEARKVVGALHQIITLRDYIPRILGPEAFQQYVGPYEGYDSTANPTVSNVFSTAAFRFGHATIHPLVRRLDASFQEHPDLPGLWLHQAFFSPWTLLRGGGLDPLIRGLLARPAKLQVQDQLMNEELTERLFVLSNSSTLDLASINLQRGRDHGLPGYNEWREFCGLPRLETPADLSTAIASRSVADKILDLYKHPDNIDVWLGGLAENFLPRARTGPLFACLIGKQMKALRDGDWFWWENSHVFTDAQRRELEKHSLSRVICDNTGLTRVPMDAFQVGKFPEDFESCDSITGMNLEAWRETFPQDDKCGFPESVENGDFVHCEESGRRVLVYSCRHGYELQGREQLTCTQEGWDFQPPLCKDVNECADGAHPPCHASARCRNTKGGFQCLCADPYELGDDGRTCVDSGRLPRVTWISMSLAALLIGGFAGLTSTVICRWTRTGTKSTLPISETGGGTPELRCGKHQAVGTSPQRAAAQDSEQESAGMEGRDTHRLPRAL
Method in brief: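 IC50 determined against purified enzyme in an in vitro chemiluminescent assay.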

[4] = Lipophilicity, log D of the compound; settings: octanol/water
[5] = Apparent permeability of the compound across apical to basolateral side in human Caco-2 cells at 10 uM by LC-MS/MS analysis
[6] = Oral bioavailability in Wistar Han rat measured up to 24 hrs by LC-MS/MS analysis; format: ADME, organism-based; settings: in vivo
[7] = Oral bioavailability in Beagle dog measured up to 24 hrs by LC-MS/MS analysis; format: ADME, organism-based, Canis lupus familiaris; settings: in vivo
[8] = biological target: Voltage-gated inwardly rectifying potassium channel KCNH2 (Homo sapiens, UniProt Q12809)
Voltage-gated inwardly rectifying potassium channel KCNH2, sequence (Q12809 whole entry): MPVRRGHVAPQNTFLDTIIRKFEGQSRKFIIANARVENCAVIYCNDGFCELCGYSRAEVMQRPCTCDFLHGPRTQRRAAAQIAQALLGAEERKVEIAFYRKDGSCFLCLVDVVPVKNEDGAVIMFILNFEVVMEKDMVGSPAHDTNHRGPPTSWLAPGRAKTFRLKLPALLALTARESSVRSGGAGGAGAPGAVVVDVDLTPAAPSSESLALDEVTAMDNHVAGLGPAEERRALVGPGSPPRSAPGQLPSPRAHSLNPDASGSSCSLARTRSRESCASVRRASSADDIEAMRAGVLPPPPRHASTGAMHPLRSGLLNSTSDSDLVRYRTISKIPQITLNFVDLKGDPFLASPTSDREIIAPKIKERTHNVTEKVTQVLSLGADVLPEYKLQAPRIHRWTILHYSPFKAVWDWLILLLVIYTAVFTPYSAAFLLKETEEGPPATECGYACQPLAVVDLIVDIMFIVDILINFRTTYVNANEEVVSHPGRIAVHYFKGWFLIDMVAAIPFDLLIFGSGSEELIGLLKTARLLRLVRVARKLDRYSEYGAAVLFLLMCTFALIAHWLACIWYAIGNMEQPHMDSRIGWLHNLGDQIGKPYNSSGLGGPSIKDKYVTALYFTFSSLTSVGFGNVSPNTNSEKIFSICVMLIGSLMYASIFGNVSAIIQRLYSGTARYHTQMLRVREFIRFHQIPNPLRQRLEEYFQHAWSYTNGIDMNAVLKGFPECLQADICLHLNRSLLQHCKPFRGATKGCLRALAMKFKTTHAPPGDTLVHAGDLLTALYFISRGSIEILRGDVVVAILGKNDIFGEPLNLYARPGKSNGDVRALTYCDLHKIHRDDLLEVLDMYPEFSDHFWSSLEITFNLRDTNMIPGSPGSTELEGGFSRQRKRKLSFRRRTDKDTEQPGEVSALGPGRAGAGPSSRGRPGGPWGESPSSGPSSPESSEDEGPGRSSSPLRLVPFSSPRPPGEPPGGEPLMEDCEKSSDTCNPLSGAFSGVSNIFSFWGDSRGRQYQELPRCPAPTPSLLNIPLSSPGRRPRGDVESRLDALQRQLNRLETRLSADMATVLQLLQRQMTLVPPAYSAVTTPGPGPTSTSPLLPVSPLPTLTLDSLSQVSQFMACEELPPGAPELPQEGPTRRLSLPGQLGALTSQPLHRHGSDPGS

[9] = biological target: Cytochrome P450 3A4 (Homo sapiens, UniProt P08684)
Cytochrome P450 3A4, sequence (P08684 whole entry): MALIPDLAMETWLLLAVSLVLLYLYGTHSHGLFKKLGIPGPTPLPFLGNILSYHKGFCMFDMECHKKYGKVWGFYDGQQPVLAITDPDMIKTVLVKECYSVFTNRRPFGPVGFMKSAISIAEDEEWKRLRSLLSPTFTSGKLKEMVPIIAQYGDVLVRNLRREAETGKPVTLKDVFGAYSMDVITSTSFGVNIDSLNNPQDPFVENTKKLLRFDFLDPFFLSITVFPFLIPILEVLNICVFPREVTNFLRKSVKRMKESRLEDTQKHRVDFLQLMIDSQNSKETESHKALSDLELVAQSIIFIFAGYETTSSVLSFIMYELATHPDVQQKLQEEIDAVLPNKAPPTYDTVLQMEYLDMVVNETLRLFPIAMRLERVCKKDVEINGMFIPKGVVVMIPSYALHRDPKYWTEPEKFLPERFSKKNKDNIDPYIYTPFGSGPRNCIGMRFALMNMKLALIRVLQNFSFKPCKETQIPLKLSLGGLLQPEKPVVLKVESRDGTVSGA

[10] = physchem; settings: phosphate buffer, pH 7.4
[11] = biological target: T1, Myeloperoxidase; experiment: Displacement of benzhydroxamic acid from native state MPO (unknown origin) by 1D NMR reporter assay
[12] = Drug uptake in human liver microsomes assessed as covalent binding at 10 uM incubated for 60 mins by LC/MS analysis; format: ADME, Microsome; settings: 1 h
Method in brief: (§1)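 Human liver microsomes incubated with the [14C]-labelled compound to measure covalent binding to microsomal protein.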

[13] = Drug uptake in human liver microsomes assessed as covalent binding at 10 uM incubated for 60 mins in presence of NADPH by LC/MS analysis; format: ADME, Microsome; settings: 1 h; method in brief: as §1
[14] = Drug uptake in heat-inactivated human liver microsomes assessed as covalent binding at 10 uM incubated for 60 mins by LC/MS analysis; format: ADME, Microsome; settings: 1 h; method in brief: as §1
[15] = Drug uptake in human liver microsomes assessed as covalent binding at 10 uM incubated for 60 mins in presence of formaldehyde by LC/MS analysis; format: ADME, Microsome; settings: 1 h
Method in brief: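 Covalent binding of the [14C]-labelled compound in human liver microsome incubations with 5 mM formaldehyde added.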

[16] = Drug uptake in human hepatocytes assessed as covalent binding measured per mg protein; format: ADME, cell-based, Hepatocyte
Method in brief: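 [14C]-labelled compound incubated with human hepatocytes; covalently bound radioactivity expressed as pmol per mg protein.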

[17] = Drug uptake in Lister Hooded rat liver assessed as nonextractable fraction at 4.55 umol/kg, po measured after 24 hrs by whole body autoradiography; format: ADME, organism-based; settings: in vivo, at 4.55 µmol/kg
Method in brief: (§2)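 Rats were given a single oral dose of 10 MBq/kg of the [14C]-labelled compound. Whole-body autoradiography was done 24 h post-dose on sections before and after extraction, with the nonextractable liver fraction taken from the extracted sections. Whole-body drug-related material was also measured at 7 days.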

[18] = Drug uptake in Lister Hooded rat pigmented skin at 4.55 umol/kg, po measured after 24 hrs by whole body autoradiography; format: ADME, organism-based, Skin of body; settings: in vivo, dose 4.55 µmol/kg; method in brief: as §2
[19] = Drug uptake in Lister Hooded rat eyes at 4.55 umol/kg, po measured after 24 hrs by whole body autoradiography; format: ADME, organism-based, Eye; settings: in vivo, dose 4.55 µmol/kg; method in brief: as §2
[20] = Drug uptake in Lister Hooded rat at 4.55 umol/kg, po measured after 7 days by whole body autoradiography; format: ADME, organism-based; settings: in vivo, 168 h, at 4.55 µmol/kg, time 7 day; method in brief: as §2
[21] = biological target: Cytochrome P450 2C9 (Homo sapiens, UniProt P11712); experiment: Inhibition of human recombinant CYP2C9 using coumarin as substrate preincubated with enzyme for 10 mins followed by NADPH addition and measured after 20 to 50 mins by fluorescence based method
Cytochrome P450 2C9, sequence (P11712 whole entry): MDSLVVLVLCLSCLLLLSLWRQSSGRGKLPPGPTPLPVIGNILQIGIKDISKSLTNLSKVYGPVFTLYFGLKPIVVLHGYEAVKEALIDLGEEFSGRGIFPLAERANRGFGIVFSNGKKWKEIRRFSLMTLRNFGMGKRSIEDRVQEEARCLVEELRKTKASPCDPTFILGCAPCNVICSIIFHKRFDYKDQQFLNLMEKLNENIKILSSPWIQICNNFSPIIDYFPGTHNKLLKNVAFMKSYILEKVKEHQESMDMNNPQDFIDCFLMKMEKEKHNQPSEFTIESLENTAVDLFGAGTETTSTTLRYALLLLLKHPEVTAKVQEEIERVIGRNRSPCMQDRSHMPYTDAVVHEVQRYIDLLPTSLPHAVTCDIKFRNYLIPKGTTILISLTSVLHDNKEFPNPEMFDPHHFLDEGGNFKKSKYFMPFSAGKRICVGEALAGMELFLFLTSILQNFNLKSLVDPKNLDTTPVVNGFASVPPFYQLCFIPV

[22] = biological target: Cytochrome P450 2D6 (Homo sapiens, UniProt P10635); experiment: Inhibition of CYP2D6 (unknown origin) using coumarin as substrate preincubated with enzyme for 10 mins followed by NADPH addition and measured after 20 to 50 mins by fluorescence based method
Cytochrome P450 2D6, sequence (P10635 whole entry): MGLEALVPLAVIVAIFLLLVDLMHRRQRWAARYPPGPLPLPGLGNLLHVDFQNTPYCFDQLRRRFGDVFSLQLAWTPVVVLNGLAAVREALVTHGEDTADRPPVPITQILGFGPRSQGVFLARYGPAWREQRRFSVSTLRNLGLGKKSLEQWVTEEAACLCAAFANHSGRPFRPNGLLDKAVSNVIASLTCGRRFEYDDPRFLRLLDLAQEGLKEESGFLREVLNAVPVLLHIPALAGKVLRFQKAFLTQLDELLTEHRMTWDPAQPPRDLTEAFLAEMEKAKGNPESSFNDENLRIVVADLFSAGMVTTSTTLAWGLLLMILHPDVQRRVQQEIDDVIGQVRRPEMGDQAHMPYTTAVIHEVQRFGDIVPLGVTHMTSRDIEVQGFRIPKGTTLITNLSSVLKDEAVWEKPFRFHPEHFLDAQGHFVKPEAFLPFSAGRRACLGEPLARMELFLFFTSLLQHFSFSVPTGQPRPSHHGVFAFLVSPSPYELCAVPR

[23] = biological target: T3, Cytochrome P450 1A2 (Homo sapiens, UniProt P05177); experiment: Inhibition of human recombinant CYP1A2 using coumarin as substrate preincubated with enzyme for 10 mins followed by NADPH addition and measured after 20 to 50 mins by fluorescence based method
T3 sequence (P05177 whole entry): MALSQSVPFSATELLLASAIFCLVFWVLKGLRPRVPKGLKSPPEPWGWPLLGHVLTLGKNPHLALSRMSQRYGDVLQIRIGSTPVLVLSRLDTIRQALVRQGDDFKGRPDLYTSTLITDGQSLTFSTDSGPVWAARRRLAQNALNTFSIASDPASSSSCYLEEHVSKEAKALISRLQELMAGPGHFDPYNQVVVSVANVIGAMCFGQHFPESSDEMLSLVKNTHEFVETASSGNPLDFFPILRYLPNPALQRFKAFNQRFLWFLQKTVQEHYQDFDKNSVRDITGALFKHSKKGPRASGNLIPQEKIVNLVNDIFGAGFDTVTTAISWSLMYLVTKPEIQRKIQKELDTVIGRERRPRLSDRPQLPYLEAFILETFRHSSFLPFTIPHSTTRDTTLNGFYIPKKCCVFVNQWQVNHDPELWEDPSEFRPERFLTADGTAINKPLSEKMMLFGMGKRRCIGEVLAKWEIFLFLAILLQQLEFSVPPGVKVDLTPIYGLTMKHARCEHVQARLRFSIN

[24] = biological target: Cytochrome P450 2C19 (Homo sapiens, UniProt P33261); experiment: Inhibition of human recombinant CYP2C19 using coumarin as substrate preincubated with enzyme for 10 mins followed by NADPH addition and measured after 20 to 50 mins by fluorescence based method
Cytochrome P450 2C19, sequence (P33261 whole entry): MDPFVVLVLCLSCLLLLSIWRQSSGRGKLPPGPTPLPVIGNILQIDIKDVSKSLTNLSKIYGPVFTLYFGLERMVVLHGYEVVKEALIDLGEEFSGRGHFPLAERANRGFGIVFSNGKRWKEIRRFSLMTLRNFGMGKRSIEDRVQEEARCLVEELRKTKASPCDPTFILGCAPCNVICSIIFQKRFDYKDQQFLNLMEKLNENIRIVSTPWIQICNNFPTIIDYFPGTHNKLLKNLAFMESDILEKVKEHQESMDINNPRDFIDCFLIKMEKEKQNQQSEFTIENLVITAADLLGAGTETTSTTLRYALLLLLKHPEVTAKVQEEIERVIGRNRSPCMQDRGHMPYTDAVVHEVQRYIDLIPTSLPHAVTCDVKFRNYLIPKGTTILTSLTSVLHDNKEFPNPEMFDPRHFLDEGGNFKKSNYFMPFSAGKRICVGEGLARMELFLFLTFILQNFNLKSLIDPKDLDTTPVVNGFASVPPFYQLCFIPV

| Structure (SMILES) | pIC50 [1] | pIC50 [2] | pIC50 [3] | logD [4] | Papp A→B at 10 µM [5] [×10⁻⁶ cm/s] | solubility thermodynamic at 18 h [10] [µM] | further results |
| --- | --- | --- | --- | --- | --- | --- | --- |
| CNCc1cc(Cl)ccc1Cn1c(=S)[nH]c(=O)c2[nH]ccc21 | 7.80 | 5.18 | 5.68 | 1.3 | 17 | 160 (≈ 53.6 µg/mL) | bioavailability [6]: 60%; bioavailability [7]: 72%; pIC50 [8]: 5.00; pIC50 [9]: < 4.52 |
| O=c1[nH]c(=S)n(C[C@H]2CCCO2)c2nc[nH]c12 | 6.55 | 4.54 | 5.62 | – | – | – | pKd [11]: 4.20 |
| CC(=O)NCc1cc(Cl)ccc1Cn1c(=S)[nH]c(=O)c2[nH]ccc21 | 6.85 | 4.80 | 5.85 | 2 | 11 | 3.3 (≈ 1.2 µg/mL) | – |
| C[C@@H](N)c1cc(Cl)ccc1Cn1c(=S)[nH]c(=O)c2[nH]cnc21 | – | – | 6.11 | – | – | – | – |
| C[C@H](N)c1cc(Cl)ccc1Cn1c(=S)[nH]c(=O)c2[nH]ccc21 | – | – | 5.96 | 1.4 | 10 | 850 (≈ 285 µg/mL) | – |
| CC(C)NCc1ccccc1Cn1c(=S)[nH]c(=O)c2[nH]ccc21 | 7.51 | 4.89 | 5.09 | 0.9 | 12 | 140 (≈ 46 µg/mL) | – |
| COc1ccc(Cl)cc1-c1cc(=O)[nH]c(=S)n1CC(N)=O [PF-06282999] | – | – | 6.00 | – | – | – | – |
| NCc1cc(Cl)ccc1Cn1c2cc[nH]c2c(=O)[nH][14c]1=S | – | – | – | – | – | – | Drug uptake [12]: Active; Drug uptake [13]: Active; Drug uptake [14]: Active; Drug uptake [15]: Active; Drug uptake [16]: 95 pmol |
| C[C@@H](N)c1cc(Cl)ccc1Cn1c2cc[nH]c2c(=O)[nH][14c]1=S | – | – | – | – | – | – | Drug uptake [17]: < 0.2%; Drug uptake [18]: Active; Drug uptake [19]: Active; Drug uptake [20]: 0.1% |
| O=c1[nH]c(=S)n(Cc2ccc(F)cc2)c2nc[nH]c12 | – | – | 6.23 | – | – | – | – |
| O=c1[nH]c(=S)n(Cc2ccccc2CN2CCC2)c2cc[nH]c12 | 7.82 | 5.18 | 5.82 | 1 | 19 | 930 (≈ 304 µg/mL) | – |
| CNCc1ccc(Cl)cc1Cn1c(=S)[nH]c(=O)c2[nH]ccc21 | 7.57 | 5.21 | 5.72 | 1.1 | 9.6 | 210 (≈ 70.3 µg/mL) | – |
| NCc1cc(Cl)ccc1Cn1c(=S)[nH]c(=O)c2[nH]ccc21 | – | – | 5.89 | 1.2 | 6 | 42 (≈ 13.5 µg/mL) | pIC50 [21]: < 4.52; pIC50 [22]: < 4.52; pIC50 [23]: < 4.52; pIC50 [24]: < 4.52; bioavailability [6]: 68%; bioavailability [7]: 45%; pIC50 [8]: < 4.40; pIC50 [9]: 4.72 |
| CNCc1c(Cl)cccc1Cn1c(=S)[nH]c(=O)c2[nH]ccc21 | 7.41 | 5.03 | 5.38 | 1.3 | 19 | 150 (≈ 50.2 µg/mL) | – |
| NC(c1ccccc1)c1ccccc1Cn1c(=S)[nH]c(=O)c2[nH]ccc21 (stereo not drawn) | – | – | 5.86 | 1.7 | 18 | 8.3 (≈ 3.01 µg/mL) | – |
| CN[C@H](C)c1cc(Cl)ccc1Cn1c(=S)[nH]c(=O)c2[nH]ccc21 (racemic) | 7.90 | 5.34 | 5.96 | 1.5 | 19 | 190 (≈ 66.3 µg/mL) | – |
| CC(C)NCc1ccccc1Cn1c(=S)[nH]c(=O)c2[nH]cnc21 | 7.41 | 4.10 | 5.38 | 0.3 | 0.89 | 18 (≈ 5.93 µg/mL) | – |

Source: ChEMBL document CHEMBL5126625, “Discovery of AZD4831, a Mechanism-Based Irreversible Inhibitor of Myeloperoxidase, As a Potential Treatment for Heart Failure with Preserved Ejection Fraction” (J Med Chem, 2022)
